System: not listed separately
Assay: Selectivity index, ratio of CC50 for human THP1 cells to IC50 for promastigote stage of Leishmania infantum
Assay type: functional, THP-1
Settings: not given
Summary of the method: (§1)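 Selectivity index was calculated as CC50 in Vero (T. cruzi) or THP-1 (L. infantum) cells divided by parasite IC50. Both values came from 72 h mammalian-cell MTT assays and the parasite assays; SI ≥ 3 was defined as parasite-selective.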

| Compound | Selectivity Index |
| --- | --- |
| O[C@@H]1Cc2ccccc2N[C@H](c2ccco2)C1 (relative stereo) | 0.3 |
| O[C@@H]1Cc2cc(F)ccc2N[C@H](c2ccoc2)C1 | 1.9 |
| Cc1ccc([C@@H]2C[C@H](O)Cc3cc(OC(F)(F)F)ccc3N2)o1 (relative stereo) | 9.7 |
| Cc1ccc([C@@H]2C[C@H](O)Cc3cc(F)ccc3N2)o1 (relative stereo) | >8.1 |
| Cc1ccc([C@@H]2C[C@H](O)Cc3ccccc3N2)s1 (relative stereo) | 5.5 |
| Cc1ccc([C@@H]2C[C@H](O)Cc3cc(OC(F)(F)F)ccc3N2)s1 (relative stereo) | 8.6 |
| Cc1ccc([C@@H]2C[C@H]3Cc4cc(Cl)ccc4N2O3)s1 (racemic) | >63.8 |
| Cc1ccsc1[C@@H]1C[C@H]2Cc3cc(OC(F)(F)F)ccc3N1O2 (racemic) | >153.9 |
| Cc1ccc([C@@H]2C[C@H]3Cc4cc(OC(F)(F)F)ccc4N2O3)o1 (racemic) | 16.3 |
| Cc1ccc([C@@H]2C[C@H]3Cc4cc(Cl)ccc4N2O3)o1 (racemic) | 19.6 |

System: Leishmania infantum
Assay: Antiparasitic activity against amastigote stage of Leishmania infantum infected in THP1 cells assessed as parasite growth inhibition after 24 hrs by hemocytometery
Assay type: functional, organism-based, THP-1
Settings: Leishmania infantum, THP-1, 24 h; read-out: IC50
Summary of the method: (§2)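 Host cells were Vero for T. cruzi (infected with tissue-derived trypomastigotes) and THP-1 (PMA-transformed, 10 ng/mL) for L. (L.) infantum (infected with late-phase promastigotes), at 1:10 cell:parasite for 24 h. Serial dilutions were given as two doses, the second on day 3 with a medium change. Read-out was % infected cells on methanol-fixed, Giemsa-stained slides (300 cells). IC50 came from sigmoidal regression; experiments in duplicate, concentrations in triplicate.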

| Compound | IC50 |
| --- | --- |
| O[C@@H]1Cc2ccccc2N[C@H](c2ccco2)C1 (relative stereo) | > 436 µM |
| O[C@@H]1Cc2cc(F)ccc2N[C@H](c2ccoc2)C1 | > 405 µM |
| Cc1ccc([C@@H]2C[C@H](O)Cc3cc(OC(F)(F)F)ccc3N2)o1 (relative stereo) | > 102 µM |
| Cc1ccc([C@@H]2C[C@H](O)Cc3cc(F)ccc3N2)o1 (relative stereo) | > 383 µM |
| Cc1ccc([C@@H]2C[C@H](O)Cc3ccccc3N2)s1 (relative stereo) | > 128 µM |
| Cc1ccc([C@@H]2C[C@H]3Cc4cc(Cl)ccc4N2O3)s1 (racemic) | > 344 µM |
| Cc1ccsc1[C@@H]1C[C@H]2Cc3cc(OC(F)(F)F)ccc3N1O2 (racemic) | > 293 µM |
| Cc1ccc([C@@H]2C[C@H]3Cc4cc(OC(F)(F)F)ccc4N2O3)o1 (racemic) | > 308 µM |
| Cc1ccc([C@@H]2C[C@H]3Cc4cc(Cl)ccc4N2O3)o1 (racemic) | > 130 µM |

Same assay, conditions: thp-1

| Compound | IC50 |
| --- | --- |
| Cc1ccc([C@@H]2C[C@H](O)Cc3cc(OC(F)(F)F)ccc3N2)s1 (relative stereo) | ND(toxic) |

System: Leishmania infantum
Assay: Antiparasitic activity against promastigote stage of Leishmania infantum infected in THP1 cells assessed as parasite growth inhibition […] by hemocytometery
Assay type: functional, organism-based
Settings: THP-1
Summary of the method: (§3)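 Exponential-phase T. cruzi Sylvio X10 epimastigotes (LIT medium with hiFCS) or L. (L.) infantum MHOM/BR/74/PP75 promastigotes (RPMI 1640, hemin, HEPES, 10% hiFCS) were exposed to threefold serial dilutions (0.3–300 µg/mL) for 72 h at 28 °C. Viable parasites were counted by hemocytometer with 0.25% eosin yellow. IC50 came from sigmoidal regression, given as mean ± SD.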

| Compound | IC50 |
| --- | --- |
| O[C@@H]1Cc2ccccc2N[C@H](c2ccco2)C1 (relative stereo) | 696 µM |
| O[C@@H]1Cc2cc(F)ccc2N[C@H](c2ccoc2)C1 | 365 µM |
| Cc1ccc([C@@H]2C[C@H](O)Cc3cc(OC(F)(F)F)ccc3N2)o1 (relative stereo) | 12.8 µM |
| Cc1ccc([C@@H]2C[C@H](O)Cc3cc(F)ccc3N2)o1 (relative stereo) | 141 µM |
| Cc1ccc([C@@H]2C[C@H](O)Cc3cc(OC(F)(F)F)ccc3N2)s1 (relative stereo) | 11.3 µM |

System: Trypanosoma cruzi
Assay: Antiparasitic activity against epimastigote stage of Trypanosoma cruzi infected in Vero cells assessed as parasite growth inhibition […] by hemocytometery
Assay type: functional, organism-based
Settings: not given
Summary of the method: as §3

| Compound | IC50 |
| --- | --- |
| O[C@@H]1Cc2ccccc2N[C@H](c2ccco2)C1 (relative stereo) | 884 µM |
| O[C@@H]1Cc2cc(F)ccc2N[C@H](c2ccoc2)C1 | 177 µM |
| Cc1ccc([C@@H]2C[C@H](O)Cc3cc(OC(F)(F)F)ccc3N2)o1 (relative stereo) | 42.7 µM |
| Cc1ccc([C@@H]2C[C@H](O)Cc3cc(F)ccc3N2)o1 (relative stereo) | 115 µM |
| Cc1ccc([C@@H]2C[C@H](O)Cc3ccccc3N2)s1 (relative stereo) | 22.8 µM |
| Cc1ccc([C@@H]2C[C@H](O)Cc3cc(OC(F)(F)F)ccc3N2)s1 (relative stereo) | 65.7 µM |
| Cc1ccc([C@@H]2C[C@H]3Cc4cc(Cl)ccc4N2O3)s1 (racemic) | 24.8 µM |
| Cc1ccsc1[C@@H]1C[C@H]2Cc3cc(OC(F)(F)F)ccc3N1O2 (racemic) | 47.2 µM |
| Cc1ccc([C@@H]2C[C@H]3Cc4cc(OC(F)(F)F)ccc4N2O3)o1 (racemic) | 89.2 µM |
| Cc1ccc([C@@H]2C[C@H]3Cc4cc(Cl)ccc4N2O3)o1 (racemic) | 46.2 µM |

System: not listed separately
Assay: Selectivity index, ratio of CC50 for African green monkey Vero cells to IC50 for amastigote stage of Trypanosoma cruzi
Assay type: functional
Settings: not given
Summary of the method: as §1

| Compound | Selectivity Index |
| --- | --- |
| Cc1ccc([C@@H]2C[C@H](O)Cc3ccccc3N2)s1 (relative stereo) | 7.3 |
| Cc1ccc([C@@H]2C[C@H]3Cc4cc(Cl)ccc4N2O3)s1 (racemic) | 11.3 |
| Cc1ccsc1[C@@H]1C[C@H]2Cc3cc(OC(F)(F)F)ccc3N1O2 (racemic) | 0.3 |
| Cc1ccc([C@@H]2C[C@H]3Cc4cc(OC(F)(F)F)ccc4N2O3)o1 (racemic) | 2 |
| Cc1ccc([C@@H]2C[C@H]3Cc4cc(Cl)ccc4N2O3)o1 (racemic) | 3.7 |

System: Trypanosoma cruzi
Assay: Antiparasitic activity against amastigote stage of Trypanosoma cruzi infected in Vero cells assessed as parasite growth inhibition after 24 hrs by hemocytometery
Assay type: functional, organism-based
Settings: Trypanosoma cruzi, Vero, 24 h; read-out: IC50
Summary of the method: as §2

| Compound | IC50 |
| --- | --- |
| O[C@@H]1Cc2ccccc2N[C@H](c2ccco2)C1 (relative stereo) | > 436 µM |
| O[C@@H]1Cc2cc(F)ccc2N[C@H](c2ccoc2)C1 | > 405 µM |
| Cc1ccc([C@@H]2C[C@H](O)Cc3cc(OC(F)(F)F)ccc3N2)o1 (relative stereo) | > 102 µM |
| Cc1ccc([C@@H]2C[C@H](O)Cc3cc(F)ccc3N2)o1 (relative stereo) | > 383 µM |
| Cc1ccc([C@@H]2C[C@H](O)Cc3ccccc3N2)s1 (relative stereo) | 131 µM |
| Cc1ccc([C@@H]2C[C@H]3Cc4cc(Cl)ccc4N2O3)s1 (racemic) | 101 µM |
| Cc1ccsc1[C@@H]1C[C@H]2Cc3cc(OC(F)(F)F)ccc3N1O2 (racemic) | 202 µM |
| Cc1ccc([C@@H]2C[C@H]3Cc4cc(OC(F)(F)F)ccc4N2O3)o1 (racemic) | 212 µM |
| Cc1ccc([C@@H]2C[C@H]3Cc4cc(Cl)ccc4N2O3)o1 (racemic) | 312 µM |

Same assay, conditions: vero

| Compound | IC50 |
| --- | --- |
| Cc1ccc([C@@H]2C[C@H](O)Cc3cc(OC(F)(F)F)ccc3N2)s1 (relative stereo) | ND(toxic) |

System: not listed separately
Assay: Selectivity index, ratio of CC50 for African green monkey Vero cells to IC50 for epimastigote stage of Trypanosoma cruzi
Assay type: functional
Settings: not given
Summary of the method: as §1

| Compound | Selectivity Index |
| --- | --- |
| O[C@@H]1Cc2ccccc2N[C@H](c2ccco2)C1 (relative stereo) | >1.5 |
| O[C@@H]1Cc2cc(F)ccc2N[C@H](c2ccoc2)C1 | 5.9 |
| Cc1ccc([C@@H]2C[C@H](O)Cc3cc(OC(F)(F)F)ccc3N2)o1 (relative stereo) | 1.9 |
| Cc1ccc([C@@H]2C[C@H](O)Cc3cc(F)ccc3N2)o1 (relative stereo) | 7.2 |
| Cc1ccc([C@@H]2C[C@H](O)Cc3ccccc3N2)s1 (relative stereo) | 41.9 |
| Cc1ccc([C@@H]2C[C@H](O)Cc3cc(OC(F)(F)F)ccc3N2)s1 (relative stereo) | 0.4 |
| Cc1ccc([C@@H]2C[C@H]3Cc4cc(Cl)ccc4N2O3)s1 (racemic) | 46.1 |
| Cc1ccsc1[C@@H]1C[C@H]2Cc3cc(OC(F)(F)F)ccc3N1O2 (racemic) | 1.3 |
| Cc1ccc([C@@H]2C[C@H]3Cc4cc(OC(F)(F)F)ccc4N2O3)o1 (racemic) | 4.6 |
| Cc1ccc([C@@H]2C[C@H]3Cc4cc(Cl)ccc4N2O3)o1 (racemic) | 25.1 |

System: Leishmania infantum
Assay: Antiparasitic activity against promastigote stage of Leishmania infantum assessed as parasite growth inhibition after 72 hrs by hemocytometery
Settings: not given

| Compound | IC50 |
| --- | --- |
| Cc1ccc([C@@H]2C[C@H](O)Cc3ccccc3N2)s1 (relative stereo) | 111 µM |
| Cc1ccc([C@@H]2C[C@H]3Cc4cc(Cl)ccc4N2O3)s1 (racemic) | 32.3 µM |
| Cc1ccsc1[C@@H]1C[C@H]2Cc3cc(OC(F)(F)F)ccc3N1O2 (racemic) | 11.4 µM |
| Cc1ccc([C@@H]2C[C@H]3Cc4cc(OC(F)(F)F)ccc4N2O3)o1 (racemic) | 10.8 µM |
| Cc1ccc([C@@H]2C[C@H]3Cc4cc(Cl)ccc4N2O3)o1 (racemic) | 19.1 µM |

System: not listed separately
Assay: Cytotoxicity against human THP1 cells
Assay type: cell-based
Settings: THP-1 cells
Summary of the method: (§4)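 Vero monolayers or THP-1 cells (made adherent with 10 ng/mL PMA), in RPMI 1640 with 10% hiFCS, were exposed to compound (0.3–300 µg/mL) for 72 h at 37 °C, 5% CO2. Viability was measured by MTT, with formazan dissolved in DMSO and read at 580 nm. % cytotoxicity was calculated against untreated cells; CC50 came from sigmoidal regression, given as mean ± SD.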

| Compound | CC50 |
| --- | --- |
| O[C@@H]1Cc2ccccc2N[C@H](c2ccco2)C1 (relative stereo) | 236 µM |
| O[C@@H]1Cc2cc(F)ccc2N[C@H](c2ccoc2)C1 | 689 µM |
| Cc1ccc([C@@H]2C[C@H](O)Cc3cc(OC(F)(F)F)ccc3N2)o1 (relative stereo) | 124 µM |
| Cc1ccc([C@@H]2C[C@H](O)Cc3cc(F)ccc3N2)o1 (relative stereo) | > 1150 µM |
| Cc1ccc([C@@H]2C[C@H](O)Cc3ccccc3N2)s1 (relative stereo) | 608 µM |
| Cc1ccc([C@@H]2C[C@H](O)Cc3cc(OC(F)(F)F)ccc3N2)s1 (relative stereo) | 98 µM |
| Cc1ccc([C@@H]2C[C@H]3Cc4cc(Cl)ccc4N2O3)s1 (racemic) | > 2060 µM |
| Cc1ccsc1[C@@H]1C[C@H]2Cc3cc(OC(F)(F)F)ccc3N1O2 (racemic) | > 1760 µM |
| Cc1ccc([C@@H]2C[C@H]3Cc4cc(OC(F)(F)F)ccc4N2O3)o1 (racemic) | 176 µM |
| Cc1ccc([C@@H]2C[C@H]3Cc4cc(Cl)ccc4N2O3)o1 (racemic) | 374 µM |

System: not listed separately
Assay: Cytotoxicity against African green monkey Vero cells
Assay type: cell-based
Settings: chlorocebus sabaeus
Summary of the method: as §4

| Compound | CC50 |
| --- | --- |
| O[C@@H]1Cc2ccccc2N[C@H](c2ccco2)C1 (relative stereo) | > 1310 µM |
| O[C@@H]1Cc2cc(F)ccc2N[C@H](c2ccoc2)C1 | 1040 µM |
| Cc1ccc([C@@H]2C[C@H](O)Cc3cc(OC(F)(F)F)ccc3N2)o1 (relative stereo) | 82.1 µM |
| Cc1ccc([C@@H]2C[C@H](O)Cc3cc(F)ccc3N2)o1 (relative stereo) | 823 µM |
| Cc1ccc([C@@H]2C[C@H](O)Cc3ccccc3N2)s1 (relative stereo) | 956 µM |
| Cc1ccc([C@@H]2C[C@H](O)Cc3cc(OC(F)(F)F)ccc3N2)s1 (relative stereo) | 23.9 µM |
| Cc1ccc([C@@H]2C[C@H]3Cc4cc(Cl)ccc4N2O3)s1 (racemic) | 1140 µM |
| Cc1ccsc1[C@@H]1C[C@H]2Cc3cc(OC(F)(F)F)ccc3N1O2 (racemic) | 61.7 µM |
| Cc1ccc([C@@H]2C[C@H]3Cc4cc(OC(F)(F)F)ccc4N2O3)o1 (racemic) | 414 µM |
| Cc1ccc([C@@H]2C[C@H]3Cc4cc(Cl)ccc4N2O3)o1 (racemic) | 1160 µM |

From ChEMBL document CHEMBL3352355, “Synthesis of novel polysubstituted (2SR,4RS)-2-heteroaryltetrahydro-1,4-epoxy-1-benzazepines and cis-2-heteroaryl-4-hydroxytetrahydro-1H-1-benzazepines as antiparasitic agents” (Eur J Med Chem, 2014)
